Reference: ChEMBL document CHEMBL1777723, “Design, synthesis, and evaluation of bromo-retrochalcone derivatives as protein tyrosine phosphatase 1B inhibitors” (Bioorg Med Chem Lett, 2011)

Experiments:
[1] = target: T1, Tyrosine-protein phosphatase non-receptor type 1 (Homo sapiens, UniProt P18031); experiment: (§1) Inhibition of recombinant human PTP1B using p-nitrophenyl phosphate as substrate after 30 mins
T1 sequence (P18031 whole entry): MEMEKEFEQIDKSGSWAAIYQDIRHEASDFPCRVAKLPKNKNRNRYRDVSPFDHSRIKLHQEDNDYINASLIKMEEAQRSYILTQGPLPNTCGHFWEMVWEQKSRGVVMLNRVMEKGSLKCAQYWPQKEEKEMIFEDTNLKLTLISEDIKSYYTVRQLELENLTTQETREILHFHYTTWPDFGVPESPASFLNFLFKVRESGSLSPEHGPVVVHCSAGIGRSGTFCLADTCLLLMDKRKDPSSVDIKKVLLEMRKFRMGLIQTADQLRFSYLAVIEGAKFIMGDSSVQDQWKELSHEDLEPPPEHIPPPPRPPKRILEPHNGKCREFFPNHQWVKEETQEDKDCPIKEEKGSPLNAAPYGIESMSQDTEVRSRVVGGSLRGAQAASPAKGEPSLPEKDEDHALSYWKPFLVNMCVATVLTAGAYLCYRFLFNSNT
Outline: (§2)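 Reaction buffer: 10 citrate pH […], 0.1 M NaCl, 1 mM EDTA, 1 mM dithiothreitol. Enzyme and sample were added with 50 of 4 mM pNPP substrate stock, incubated 30 min at 37 °C, then quenched with 10 N NaOH.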

[2] = target: T2, Tyrosine-protein phosphatase non-receptor type 1 (Homo sapiens) (UniProt P18031); experiment: as §1; outline: as §2
T2 sequence (whole entry): T1 sequence (P18031 whole entry)

IC50 [1] [µM] | inhibition [2] | Compound
1.9 | Dose-dependent effect | C=C(C)C(C)c1cc(C(=O)/C=C/c2cc(Br)c(O)cc2OC)ccc1OC (stereo unspecified)
2.9 | Dose-dependent effect | COc1cc(O)c(Br)cc1/C=C/C(=O)c1ccc(OC)c(CC=C(C)C)c1
2.6 | Dose-dependent effect | C=C(C)C(C)c1cc(C(=O)/C=C/c2cc(Br)c(O)cc2O)ccc1OC (stereo unspecified)
3.4 | Dose-dependent effect | COc1cc(O)c(Br)cc1/C=C/C(=O)c1ccc(NC(=O)c2ccc(C(C)(C)C)cc2)cc1
4.9 | Dose-dependent effect | COc1cc(O)c(Br)cc1/C=C/C(=O)c1ccc(OC(=O)c2ccccc2)cc1
4.5 | Dose-dependent effect | C=CCN(CC=C)c1cccc(C(=O)/C=C/c2cc(Br)c(O)cc2OC)c1
> 30 |  | COc1cc(O)c(Br)cc1/C=C/C(=O)c1ccc(N(C)C)cc1
8 | Dose-dependent effect | COc1cc(O)c(Br)cc1/C=C/C(=O)c1ccc(N2CCOCC2)cc1
5.3 | Dose-dependent effect | C=CCc1cc(C(=O)/C=C/c2cc(Br)c(O)cc2OC)ccc1OC
2.9 | Dose-dependent effect | COc1cc(O)c(Br)cc1/C=C/C(=O)c1ccc(OCc2ccccc2)cc1
11.3 | Dose-dependent effect | COc1cc(O)c(Br)cc1/C=C/C(=O)c1cccc(NS(C)(=O)=O)c1
4.9 | Dose-dependent effect | COc1cc(O)c(Br)cc1/C=C/C(=O)c1cccc(N2CCCCC2)c1
18.4 | Dose-dependent effect | COc1cc(O)c(Br)cc1/C=C/C(=O)c1ccc(OS(C)(=O)=O)cc1
3.5 | Dose-dependent effect | C=CCN(CC=C)c1ccccc1C(=O)/C=C/c1cc(Br)c(O)cc1OC
6.8 | Dose-dependent effect | COc1cc(O)c(Br)cc1/C=C/C(=O)c1ccccc1N1CCCCC1
10.8 | Dose-dependent effect | CCOC(=O)CCCOc1ccc(C(=O)/C=C/c2cc(Br)c(O)cc2OC)cc1
3.5 | Dose-dependent effect | COc1cc(O)c(Br)cc1/C=C/C(=O)c1ccc(OCC=C(C)C)cc1
6.3 | Dose-dependent effect | COc1cc(O)c(Br)cc1/C=C/C(=O)c1cc2c(cc1N(C)C)OCO2
20.7 |  | C=C(C)[C@H](C)c1cc(/C=C/C(=O)c2ccc(O)cc2)c(OC)cc1O [LICOCHALCONE E]
4.2 | Dose-dependent effect | CCCCOc1ccc(C(=O)/C=C/c2cc(Br)c(O)cc2OC)cc1
4.4 | Dose-dependent effect | COc1cc(O)c(Br)cc1/C=C/C(=O)c1ccc(O)c(CC=C(C)C)c1
2.9 | Dose-dependent effect | C=C(C)C(C)c1cc(C(=O)/C=C/c2cc(Br)c(OC3CCCCO3)cc2O)ccc1OC (stereo unspecified)
7 | Dose-dependent effect | C=C(C)C(C)c1cc(C(=O)/C=C/c2cc(Br)c(O)cc2OC)ccc1OCC=C(C)C (stereo unspecified)
13.9 | Dose-dependent effect | COc1cc(O)c(Br)cc1/C=C/C(=O)c1ccccc1N(C)C

Continued, compound first:

Compound | IC50 [1] [µM] | inhibition [2]
COc1ccc(C(=O)/C=C/c2cc(Br)c(O)cc2OC)cc1 | 9.9 | Dose-dependent effect
COc1cccc(C(=O)/C=C/c2cc(Br)c(O)cc2OC)c1 | 11.1 | Dose-dependent effect
COc1cc(O)c(Br)cc1/C=C/C(=O)c1ccc(N)cc1 | 6.2 | Dose-dependent effect
C=C(C)C(C)c1cc(C(=O)/C=C/c2cc(Br)c(OC3CCCCO3)cc2OC)ccc1O (stereo unspecified) | 10.3 | Dose-dependent effect
COc1cc(O)c(Br)cc1/C=C/C(=O)c1ccc(OCC(=O)O)cc1 | > 30 | 
C=C(C)C(C)c1cc(C(=O)/C=C/c2cc(Br)c(O)cc2OC)ccc1O (stereo unspecified) | 6.9 | Dose-dependent effect
COc1cc(O)c(Br)cc1/C=C/C(=O)c1ccc(OS(=O)(=O)c2ccc(C)cc2)cc1 | 2.7 | Dose-dependent effect
COc1cc(O)c(Br)cc1/C=C/C(=O)c1ccc(OC(=O)c2ccc(C(C)(C)C)cc2)cc1 | 2.4 | Dose-dependent effect
COc1cc(O)c(Br)cc1/C=C/C(=O)c1ccc(-n2cccn2)cc1 | 6 | Dose-dependent effect
CCOC(=O)COc1ccc(C(=O)/C=C/c2cc(Br)c(O)cc2OC)cc1 | 15.2 | Dose-dependent effect
COc1cc(O)c(Br)cc1/C=C/C(=O)c1ccc(O)cc1 | 13.7 | Dose-dependent effect
COc1cc(O)c(Br)cc1/C=C/C(=O)c1ccc(N2CCCCC2)cc1 | 2.6 | Dose-dependent effect
COc1cc(O)c(Br)cc1/C=C/C(=O)c1ccc(OCCCC(=O)O)cc1 | 30 | Dose-dependent effect
COc1cc(O)c(Br)cc1/C=C/C(=O)c1ccc(OC(=O)c2ccc(Br)cc2)cc1 | 2.3 | Dose-dependent effect
C=CCN(CC=C)c1ccc(C(=O)/C=C/c2cc(Br)c(O)cc2OC)cc1 | 3.4 | Dose-dependent effect
COc1cc(O)c(Br)cc1/C=C/C(=O)c1cccc(N)c1 | 6.8 | Dose-dependent effect
C=CCc1cc(C(=O)/C=C/c2cc(Br)c(O)cc2OC)ccc1O | 7.1 | Dose-dependent effect
COc1cc(O)c(Br)cc1/C=C/C(=O)c1cccc(N(C)C)c1 | 26.4 | Dose-dependent effect
